Published values from different studies.
MTNR1B: Melatonin receptor type 1B (MTNR1B, Homo sapiens, UniProt P49286)
GRM7: Metabotropic glutamate receptor 7 (GRM7, Homo sapiens, UniProt Q14831)

Cc1cc2nc3c(=O)[nH]c(=O)nc-3n(C[C@H](O)[C@H](O)[C@H](O)COP(=O)(O)OP(=O)(O)OC[C@H]3O[C@@H](n4cnc5c(N)ncnc54)[C@H](O)[C@@H]3O)c2cc1C  Kd (Protein PRRC2C (Homo sapiens, UniProt Q9Y520); binding; lysate): 23.7 µM
COc1ccc(Br)c(CNc2cccnc2)c1  Ki (MTNR1B; cell-free assay): 0.00692 µM
COc1cc(I)c2[nH]cc(CCNC(C)=O)c2c1  EC50 (MTNR1B; β-arrestin recruitment, agonist): 0.0603 µM
CCCCN1CCC(COC(=O)c2ccc(N)c(OCF)c2)CC1  Ki (5-hydroxytryptamine receptor 1B (HTR1B, Homo sapiens, UniProt P28222); cell-free assay, radioligand): > 10 µM
Nc1nc(NCc2ccc(Oc3ccccc3)cc2)nc(-c2c(F)cccc2CO)n1  Ki (MTNR1B; cell-free assay, radioligand): 1.1 µM
COCC(CNC(C)=O)c1cccc2ccc(OC)cc12 (centres unmarked)  EC50 (MTNR1B; β-arrestin recruitment, agonist): 0.00309 µM
Cc1cc(Nc2cc3ncccc3c(N[C@@H]3C[C@H]4CC[C@@H](C3)N4CCC#N)n2)n[nH]1  Kd (Cyclin-dependent kinase 7 (CDK7, Homo sapiens, UniProt P50613); binding, competition with immobilised ligand): 0.86 µM
C[C@H](C(=O)N[C@@H]1COc2ccccc2[C@H]1S(C)(=O)=O)c1ccc(F)cc1  EC50 (GRM7; cAMP, agonist, luciferase): 0.028 µM
COc1ccc2c(c1)C(=O)C1(Cc3ccccc3C1)O2  Ki (Peptidyl-prolyl cis-trans isomerase NIMA-interacting 1 (PIN1, Homo sapiens, UniProt Q13526); enzyme activity, inhibitor): 100 µM
COc1ccc(-c2nsc(NC(=O)[C@@H]3C[C@H]3C)c2C)cc1  EC50 (GRM7; calcium signal, agonist): > 16.7 µM
COc1ccc2[nH]cc(CCNC(C)=O)c2c1I  EC50 (MTNR1B; cAMP, agonist, TR-FRET): 0.229 µM
C=C1CC[C@@H]2[C@](C)(CO)[C@H](O)CC[C@@]2(C)[C@@H]1CCC1=CCOC1=O  Ki (UDP-glucuronosyltransferase 2B7 (UGT2B7, Homo sapiens, UniProt P16662); enzyme activity, inhibitor; pH 7.4): 1.5 µM
O=C(NCCc1cccc2ccccc12)C1CCC1  EC50 (MTNR1B; cAMP, agonist, TR-FRET): 1.66 µM
CC(=O)c1cc([N+](=O)[O-])c(Sc2cccc(Cl)c2Cl)s1  EC50 (Cathepsin D (CTSD, Homo sapiens, UniProt P07339); enzyme activity, inhibitor): > 50 µM
